In experiment [1] the target is T1, Y314D-Ppara (Mus musculus, UniProt P23204, Y314D).
T1 sequence (P23204 1-468 Y314D): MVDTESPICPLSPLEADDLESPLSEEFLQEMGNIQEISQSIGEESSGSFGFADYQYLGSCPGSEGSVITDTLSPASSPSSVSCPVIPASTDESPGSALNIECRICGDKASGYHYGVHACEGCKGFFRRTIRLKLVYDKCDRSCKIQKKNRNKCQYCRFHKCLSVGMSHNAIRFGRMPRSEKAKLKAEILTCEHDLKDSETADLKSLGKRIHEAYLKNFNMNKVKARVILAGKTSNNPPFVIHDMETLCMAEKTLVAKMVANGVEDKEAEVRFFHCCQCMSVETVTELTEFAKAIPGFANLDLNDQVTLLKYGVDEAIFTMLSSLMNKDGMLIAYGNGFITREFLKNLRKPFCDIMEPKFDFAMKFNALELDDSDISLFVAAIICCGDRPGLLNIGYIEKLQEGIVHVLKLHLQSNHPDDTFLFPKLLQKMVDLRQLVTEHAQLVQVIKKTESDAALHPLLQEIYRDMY
Format: cell-based. Particulars: Ppara-null astrocytes transduced with lenti-Y314D-Ppara, 4 h.

Experiment [2] addresses T2, Y314D/Y464D-Ppara (Mus musculus, UniProt P23204, Y314D/Y464D).
T2 sequence (P23204 1-468 Y314D/Y464D): T1 sequence (P23204 1-468 Y314D) with Y464D
It is filed as cell-based. Conditions: Ppara-null astrocytes transduced with lenti-Y314D/Y464D-Ppara, 4 h.

The test system of experiment [3] is Ppara-null hippocampal neurons. It is filed as cell-based, mouse. An outline of the steps:
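Cell lysates were made in RIPA buffer with protease/phosphatase inhibitors, needle-sheared, rotated 30 min at 4°C and spun at 18,000 × g. Samples of 15–30 μg were run on 10% or 12% SDS gels and semidry-transferred to nitrocellulose. Anti-CREB (1:1000) was applied overnight at 4°C, then IR-dye secondary (1:17,000) for 45 min at room temperature. Infrared imaging followed, with densitometry normalised to loading controls.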

Experiment [4] deals with PPRE-driven luciferase activity. The experiment can be described thus: PPRE-luciferase assay in Ppara-null astrocytes transduced with empty vector. Format: cell-based, mouse. Conditions: 4 h. The method, boiled down: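 Ppara-null astrocytes came from mixed glial cultures of 7-d-old pups. They were transduced 48 h with empty-vector lentivirions and transfected with tk-PPREx3-Luc reporter. After 24 h they were treated with different doses of test compound for 4 h, then luciferase activity was read. Values are mean ± SD of three independent experiments.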

Experiment [5] concerns PPRE luciferase activity. The experiment can be described thus: PPRE-luciferase assay in Pparb-null astrocytes. It is filed as cell-based, mouse. Particulars: for inhibition by GW9662 of ligand-mediated increase in PPRE-luciferase activity: Pparb-null astrocytes pre-treated with PPARγ-antagonist GW9662; for PPRE luciferase activity: Pparb-null astrocytes, 4 h. An outline of the steps: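 Astrocytes were taken from mixed glial cultures of 7-day-old Pparb-null mouse pups and pretreated with the PPARγ antagonist GW9662. At 60–70% confluence they were transfected with tk-PPREx3-Luc reporter. After 24 h they were treated with graded concentrations of test compound for 4 h, then luciferase activity was read.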

Experiment [6] has as its system CREB promoter. Description: ChIP analyses of the CREB promoter. Format: cell-based. Particulars: ChIP followed by real-time PCR. For orientation: Real-time PCR tracks product formation cycle by cycle.
Experiment [7] has as its target T3, Y464D-Ppara (Mus musculus, UniProt P23204, Y464D).
T3 sequence (P23204 1-468 Y464D): T1 sequence (P23204 1-468 Y314D) with D314Y, Y464D
Format: cell-based. Particulars: Ppara-null astrocytes transduced with lenti-Y464D-Ppara, 4 h.

Experiment [8] addresses T4, PPARα LBD (Homo sapiens, UniProt Q07869).
T4 sequence (Q07869 239-466 limits assumed): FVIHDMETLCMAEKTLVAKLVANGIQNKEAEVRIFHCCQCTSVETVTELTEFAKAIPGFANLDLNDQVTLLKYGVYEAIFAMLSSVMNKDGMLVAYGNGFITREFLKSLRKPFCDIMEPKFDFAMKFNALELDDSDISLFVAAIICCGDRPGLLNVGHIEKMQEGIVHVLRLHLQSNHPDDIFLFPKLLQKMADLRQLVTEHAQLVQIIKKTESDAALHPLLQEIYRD
The experiment can be described thus: Lanthascreen TR-FRET PPAR-alpha coactivator assay. Format: biochemical. For orientation: In TR-FRET formats the signal depends on donor and acceptor labels being close together.

Setting [9] is: Ppara-null neurons transduced with FL-Ppara.
Where [10] appears, read: Ppara-null neurons transduced with lenti-Y314D-Ppara.
Setting [11] is: Ppara-null neurons transduced with lenti-Y464D-Ppara.
[12] abbreviates: Ppara-null neurons transduced with lenti-Y464D/Y314D-Ppara.

Residue numbers refer to the chain shown, from its start. Where two headings read alike, the source gives them in different places.

As a reminder, the EC50 is the concentration giving half of the maximal effect. A low value points to a more potent agent.

As to `CCCCCCCCCCCCCCCC(N)=O` [HEX, hexadecanamide], the values for the PPRE-luciferase activity entry in experiment [1], in experiment [2] and in experiment [7] were “partial induction of PPRE-luciferase activity”, “unable to stimulate PPRE-luciferase activity” and “unable to stimulate PPRE-luciferase activity”, respectively. The “expression of CREB” value in experiment [3] (setting [9]) is “stimulated the expression of CREB”; in experiment [3] (setting [10]), “only partially restored the expression of CREB”; in experiment [3] (setting [11]) it was “remained unable to increase the expression of CREB”; in experiment [3] (setting [12]), “remained unable to increase the expression of CREB”. Moreover, the PPRE-driven luciferase activity result in experiment [4] is “remained unable to induce PPRE-driven luciferase activity”. The “inhibition by GW9662 of ligand-mediated increase in PPRE-luciferase activity” value in experiment [5] was “remained unable to inhibit”. Further, the PPRE luciferase activity result in experiment [5] is listed as “markedly increased PPRE luciferase activity”. The “recruitment of PPARα and PGC1α to the CREB promoter” value in experiment [6] is “stimulated the recruitment of PPARα and its coactivator PGC1α to the CREB promoter”. This compound also yielded an EC50 in experiment [8] of 5.26 µM.
With `CCCCCCCCC=CCCCCCCCC(N)=O` [OCT, 9-octadecenamide], the PPRE-luciferase activity result is “partial induction of PPRE-luciferase activity” in experiment [1], “unable to stimulate PPRE-luciferase activity” in experiment [2] and “unable to stimulate PPRE-luciferase activity” in experiment [7]. Moreover, the “expression of CREB” value in experiment [3] (setting [9]) is given as “stimulated the expression of CREB”; in experiment [3] (setting [10]) it was “only partially restored the expression of CREB”; in experiment [3] (setting [11]) it was “remained unable to increase the expression of CREB”; in experiment [3] (setting [12]), “remained unable to increase the expression of CREB”. For the same compound, in experiment [4], the PPRE-driven luciferase activity result is “remained unable to induce PPRE-driven luciferase activity”. Further, the “inhibition by GW9662 of ligand-mediated increase in PPRE-luciferase activity” value in experiment [5] is “remained unable to inhibit”. Moreover, the PPRE luciferase activity result in experiment [5] was “markedly increased PPRE luciferase activity”. For the same compound, in experiment [6], the “recruitment of PPARα and PGC1α to the CREB promoter” value is “stimulated the recruitment of PPARα and its coactivator PGC1α to the CREB promoter”. In experiment [8], the half-maximal effective concentration (EC50) was determined as 4.84 µM.

Source of the values: publication PMC5110367 (Nature chemical biology, 2016).
